From ChEMBL document CHEMBL2016450, “Design, synthesis, and biological evaluation of chalcone oxime derivatives as potential immunosuppressive agents” (Bioorg Med Chem Lett, 2012)
Active and inactive are the calls of the source. The rule behind the calls is not given here.

test system: not listed separately; assay: Selectivity index, ratio of CC50 for Balb/c mouse lymph node cells to IC50 for anti-CD3/[…] co-stimulated mouse Balb/c mouse lymph node cells; assay type: functional
In short: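 The selectivity index is CC50 on unstimulated lymph node cells divided by IC50 for proliferation of anti-CD3/anti-CD28 co-stimulated lymph node cells, both relative to control values.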

Compound	Ratio CC50/IC50
O/N=C(\C=C\c1ccc(F)cc1)c1ccc(Cl)cc1	1.08
COc1ccc(/C=C/C(=N\O)c2ccc(C)cc2)cc1	18.82
O/N=C(\C=C\c1cccs1)c1ccc(Cl)cc1	1.23
O/N=C(\C=C\c1ccc(Cl)cc1)c1ccc(Cl)cc1	1.54
COc1ccc(C(/C=C/c2ccc(Cl)cc2)=N/O)cc1	25.31
Cc1ccc(C(/C=C/c2ccc(Br)cc2)=N/O)cc1	2.94
Cc1ccc(C(/C=C/c2ccc(Cl)cc2)=N/O)cc1	1.84
COc1ccc(/C=C/C(=N\O)c2ccc(Br)cc2)cc1	>4.75
COc1ccc(C(/C=C/c2ccc(Br)cc2)=N/O)cc1	52.93
O/N=C(\C=C\c1ccc(Cl)cc1)c1ccc(F)cc1	1.36
COc1ccc(/C=C/C(=O)c2ccc(OC)cc2)cc1 [4,4'-DIMETHOXYCHALCONE]	75.98
Cc1ccc(C(/C=C/c2ccc(Cl)c(Cl)c2)=N/O)cc1	2.32
COc1ccc(/C=C/C(=N\O)c2ccc(Cl)cc2)cc1	4.16
COc1ccc(C(/C=C/c2cccs2)=N/O)cc1	1.25
Cc1ccc(C(/C=C/c2ccc(F)cc2)=N/O)cc1	1.17
O/N=C(\C=C\c1cccs1)c1ccc(Br)cc1	1.38
O/N=C(\C=C\c1ccc(F)cc1)c1ccc(Br)cc1	1.53
COc1ccc(C(/C=C/c2ccc(Cl)cc2Cl)=N/O)cc1	2.24
COc1ccc(C(/C=C/c2ccccc2)=N/O)cc1	2.42
COc1ccc(/C=C/C(=N\O)c2ccc(OC)cc2)cc1	176.69
O/N=C(\C=C\c1ccc(Cl)cc1)c1ccc(Br)cc1	1.68
COc1ccc(C(=O)/C=C/c2ccc(Br)cc2)cc1	3.73
COc1ccc(C(/C=C/c2ccc(F)cc2)=N/O)cc1	1.23

test system: not listed separately; assay: Cytotoxicity against Balb/c mouse lymph node cells after 48 hrs by MTT assay; assay type: cell-based
In short: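 Naïve lymph node cells; the CC50 is the concentration giving 50% cell survival. Cyclosporin A served as the reference control.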

Compound	CC50 at 48 h
O/N=C(\C=C\c1ccc(F)cc1)c1ccc(Cl)cc1	11.5 µM
COc1ccc(/C=C/C(=N\O)c2ccc(C)cc2)cc1	117 µM
O/N=C(\C=C\c1cccs1)c1ccc(Cl)cc1	11.8 µM
O/N=C(\C=C\c1ccc(Cl)cc1)c1ccc(Cl)cc1	14.1 µM
COc1ccc(C(/C=C/c2ccc(Cl)cc2)=N/O)cc1	291 µM
O/N=C(\C=C\c1ccc(Cl)c(Cl)c1)c1ccc(Br)cc1	< 5 µM
Cc1ccc(C(/C=C/c2ccc(Br)cc2)=N/O)cc1	34.2 µM
Cc1ccc(C(/C=C/c2ccc(Cl)cc2)=N/O)cc1	21.3 µM
COc1ccc(/C=C/C(=N\O)c2ccc(Br)cc2)cc1	23.7 µM
COc1ccc(C(/C=C/c2ccc(Br)cc2)=N/O)cc1	737 µM
O/N=C(\C=C\c1ccc(Cl)cc1)c1ccc(F)cc1	14.8 µM
COc1ccc(/C=C/C(=O)c2ccc(OC)cc2)cc1 [4,4'-DIMETHOXYCHALCONE]	1790 µM
Cc1ccc(C(/C=C/c2ccc(Cl)c(Cl)c2)=N/O)cc1	14.7 µM
COc1ccc(/C=C/C(=N\O)c2ccc(Cl)cc2)cc1	24.3 µM
COc1ccc(C(/C=C/c2cccs2)=N/O)cc1	10.6 µM
Cc1ccc(C(/C=C/c2ccc(F)cc2)=N/O)cc1	13.2 µM
O/N=C(\C=C\c1cccs1)c1ccc(Br)cc1	15.3 µM
O/N=C(\C=C\c1ccc(F)cc1)c1ccc(Br)cc1	20.3 µM
COc1ccc(C(/C=C/c2ccc(Cl)cc2Cl)=N/O)cc1	25 µM
COc1ccc(C(/C=C/c2ccccc2)=N/O)cc1	28.6 µM
COc1ccc(/C=C/C(=N\O)c2ccc(OC)cc2)cc1	2170 µM
O/N=C(\C=C\c1ccc(Cl)cc1)c1ccc(Br)cc1	24.7 µM
COc1ccc(C(=O)/C=C/c2ccc(Br)cc2)cc1	93.7 µM
COc1ccc(C(/C=C/c2ccc(F)cc2)=N/O)cc1	13.5 µM

organism: Mus musculus; assay: Induction of apoptosis in anti-CD-3/[…] co-stimulated Balb/c mouse lymph node cells assessed as caspase 3 cleavage product p17 formation after 24 hrs by Western blot analysis; assay type: functional
In short: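 Anti-CD3/anti-CD28 co-stimulated lymph node cells were treated with compound across a dose series. Lysates were probed by Western blot with an anti-cleaved caspase-3 antibody that recognises the p17 cleavage fragment.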

Compound	Activity
COc1ccc(C(/C=C/c2ccc(Br)cc2)=N/O)cc1	Dose-dependent effect
COc1ccc(/C=C/C(=N\O)c2ccc(OC)cc2)cc1	Dose-dependent effect

organism: Mus musculus; assay: Induction of apoptosis in anti-CD-3/[…] co-stimulated Balb/c mouse lymph node cells assessed as apoptotic cells after 24 hrs by annexin V/PI staining-based flow cytometric analysis; assay type: functional
In short: (§1)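 Lymph node cells isolated from naïve mice were cultured with anti-CD3/anti-CD28 plus compound at 10, 20 or 40 µg/mL for 24 h. Cells were stained with Annexin V-FITC/PI and apoptotic cells were counted by flow cytometry.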

Compound	Activity
COc1ccc(C(/C=C/c2ccc(Br)cc2)=N/O)cc1	Dose-dependent effect
COc1ccc(/C=C/C(=N\O)c2ccc(OC)cc2)cc1	Dose-dependent effect

organism: Mus musculus; assay: Induction of apoptosis in anti-CD-3/[…] co-stimulated Balb/c mouse lymph node cells assessed as PARP cleavage at 10 to 40 ug/ml after 24 hrs by Western blot analysis; assay type: functional

Compound	Activity
COc1ccc(/C=C/C(=N\O)c2ccc(OC)cc2)cc1	Active

test system: not listed separately; assay: Induction of apoptosis in anti-CD-3/[…] co-stimulated Balb/c mouse lymph node cells assessed as apoptotic cells at 10 ug/ml after 24 hrs by annexin V/PI staining-based flow cytometric analysis; assay type: functional; in short: as §1

Compound	Activity
COc1ccc(C(/C=C/c2ccc(Br)cc2)=N/O)cc1	22.71%
COc1ccc(/C=C/C(=N\O)c2ccc(OC)cc2)cc1	25.83%

test system: not listed separately; assay: Induction of apoptosis in anti-CD-3/[…] co-stimulated Balb/c mouse lymph node cells assessed as apoptotic cells at 40 ug/ml after 24 hrs by annexin V/PI staining-based flow cytometric analysis; assay type: functional; in short: as §1

Compound	Activity
COc1ccc(C(/C=C/c2ccc(Br)cc2)=N/O)cc1	40.63%
COc1ccc(/C=C/C(=N\O)c2ccc(OC)cc2)cc1	96.46%

test system: not listed separately; assay: Immunosuppressive activity in anti-CD3/[…] co-stimulated Balb/c mouse lymph node cells assessed as inhibition of cell proliferation after 72 hrs by ELISA; assay type: functional
In short: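 Lymph node cells co-stimulated with anti-CD3/anti-CD28. The IC50 is the concentration inhibiting proliferation by 50% relative to control values. Cyclosporin A served as the reference control.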

Compound	IC50
O/N=C(\C=C\c1ccc(F)cc1)c1ccc(Cl)cc1	10.6 µM
COc1ccc(/C=C/C(=N\O)c2ccc(C)cc2)cc1	6.24 µM
O/N=C(\C=C\c1cccs1)c1ccc(Cl)cc1	9.59 µM
O/N=C(\C=C\c1ccc(Cl)cc1)c1ccc(Cl)cc1	9.15 µM
COc1ccc(C(/C=C/c2ccc(Cl)cc2)=N/O)cc1	11.5 µM
O/N=C(\C=C\c1ccc(Cl)c(Cl)c1)c1ccc(Br)cc1	< 5 µM
Cc1ccc(C(/C=C/c2ccc(Br)cc2)=N/O)cc1	11.6 µM
Cc1ccc(C(/C=C/c2ccc(Cl)cc2)=N/O)cc1	11.6 µM
COc1ccc(/C=C/C(=N\O)c2ccc(Br)cc2)cc1	< 5 µM
COc1ccc(C(/C=C/c2ccc(Br)cc2)=N/O)cc1	13.9 µM
O/N=C(\C=C\c1ccc(Cl)cc1)c1ccc(F)cc1	10.9 µM
COc1ccc(/C=C/C(=O)c2ccc(OC)cc2)cc1 [4,4'-DIMETHOXYCHALCONE]	23.6 µM
Cc1ccc(C(/C=C/c2ccc(Cl)c(Cl)c2)=N/O)cc1	6.34 µM
COc1ccc(/C=C/C(=N\O)c2ccc(Cl)cc2)cc1	5.85 µM
COc1ccc(C(/C=C/c2cccs2)=N/O)cc1	8.49 µM
Cc1ccc(C(/C=C/c2ccc(F)cc2)=N/O)cc1	11.2 µM
O/N=C(\C=C\c1cccs1)c1ccc(Br)cc1	11.2 µM
O/N=C(\C=C\c1ccc(F)cc1)c1ccc(Br)cc1	13.3 µM
COc1ccc(C(/C=C/c2ccc(Cl)cc2Cl)=N/O)cc1	11.2 µM
COc1ccc(C(/C=C/c2ccccc2)=N/O)cc1	11.8 µM
COc1ccc(/C=C/C(=N\O)c2ccc(OC)cc2)cc1	12.3 µM
O/N=C(\C=C\c1ccc(Cl)cc1)c1ccc(Br)cc1	14.7 µM
COc1ccc(C(=O)/C=C/c2ccc(Br)cc2)cc1	25.1 µM
COc1ccc(C(/C=C/c2ccc(F)cc2)=N/O)cc1	11 µM

test system: not listed separately; assay: Induction of apoptosis in anti-CD-3/[…] co-stimulated Balb/c mouse lymph node cells assessed as apoptotic cells at 20 ug/ml after 24 hrs by annexin V/PI staining-based flow cytometric analysis; assay type: functional; in short: as §1

Compound	Activity
COc1ccc(C(/C=C/c2ccc(Br)cc2)=N/O)cc1	32.25%
COc1ccc(/C=C/C(=N\O)c2ccc(OC)cc2)cc1	34.05%
